Data on 4 molecules can be found in ChEMBL document CHEMBL3091335, “Design and synthesis of potent and selective P2X₃ receptor antagonists derived from PPADS as potential pain modulators” (Eur J Med Chem, 2013).

Positions count from the first letter of the chain named.

What is called inhibition is how much of the control response was suppressed. For orientation: IC50 means the concentration at which inhibition is half-maximal.

Assay [1] concerns the target T1, P2X purinoceptor 3 (Homo sapiens) (UniProt P56373).
T1 sequence (whole entry): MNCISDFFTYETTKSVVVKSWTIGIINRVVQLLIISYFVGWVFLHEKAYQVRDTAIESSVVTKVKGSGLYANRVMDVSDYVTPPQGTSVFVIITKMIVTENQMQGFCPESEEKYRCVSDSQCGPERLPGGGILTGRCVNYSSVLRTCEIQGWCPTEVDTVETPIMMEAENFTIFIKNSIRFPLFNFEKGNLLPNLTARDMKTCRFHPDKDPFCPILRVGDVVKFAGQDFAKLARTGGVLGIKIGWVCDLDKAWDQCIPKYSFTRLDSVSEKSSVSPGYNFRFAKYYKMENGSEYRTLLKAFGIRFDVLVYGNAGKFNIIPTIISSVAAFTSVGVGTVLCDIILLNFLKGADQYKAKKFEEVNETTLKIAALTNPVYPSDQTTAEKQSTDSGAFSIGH
In words: Antagonist activity at recombinant human P2X3 receptor expressed in Xenopus oocytes assessed as inhibition of ATP-induced ion current at 1 uM preincubated for 15 mins followed by ATP addition by two-electrode voltage clamp assay relative to control. It is filed as cell-based.

The target of another assay is T2, P2X purinoceptor 3 (Homo sapiens, UniProt P56373).
T2 sequence (P56373 whole entry): T1 sequence (whole entry)
Put plainly: Antagonist activity at recombinant human P2X3 receptor expressed in Xenopus oocytes assessed as inhibition of ATP-induced ion current preincubated for 20 mins followed by ATP addition by two-electrode voltage clamp assay. It is filed as cell-based. An outline of the steps:
(§1)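 Defolliculated Xenopus oocytes were injected with mP2X1 or hP2X3 cRNA (40 nL), held 24 h at 18 °C in Barth's solution, then stored at 4 °C for up to 12 days. Two-electrode voltage clamp was run at Vh −70 mV in HEPES/BaCl2 buffer at pH 7.5. ATP was superfused for 60–120 s with 20 min washout. Currents were normalized to the ATP response, giving % inhibition or IC50 from inhibition curves; mean ± SEM, n≥3.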
On the technique in general: In two-electrode clamp one electrode senses voltage and the other passes current.

Assay [2] deals with T3, P2X2/P2X3 receptor (Rattus norvegicus) (UniProt P49653+P49654). Put plainly: Antagonist activity at recombinant rat P2X2/3 receptor expressed in Xenopus oocytes assessed as inhibition of ATP-induced ion current at 1 uM preincubated for 15 mins followed by ATP addition by two-electrode voltage clamp assay relative to control. The assay is classed as cell-based.
For assay [3], the target named is T1, P2X purinoceptor 3 (Homo sapiens). In words: Antagonist activity at recombinant human P2X3 receptor expressed in Xenopus oocytes assessed as inhibition of ATP-induced ion current at 100 nM preincubated for 15 mins followed by ATP addition by two-electrode voltage clamp assay relative to control. The assay is classed as cell-based.
Assay [4] in a line: Antinociceptive activity in rat spinal dorsal horn assessed as inhibition of electrically-stimulated long term potentiation at 20 uM by Di-4-ANEPPS dye-based assay relative to control. The following applies: Dorsal horn of spinal cord. The assay is classed as functional. An outline of the steps: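 Ex vivo rat spinal cord slices (0.5 mm) loaded with voltage-sensitive dye Di-4-ANEPPS; optical signal in dorsal horn monitored before and after LTP induction by 2 Hz electrical stimulation (0.5 msec pulse) for 2 min. Expressed as % inhibition of LTP with compound treatment; means ± SD of 4 samples; pregabalin positive control.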

Assay [5] deals with T4, P2X purinoceptor 1 (Mus musculus) (UniProt P51576).
T4 sequence (whole entry): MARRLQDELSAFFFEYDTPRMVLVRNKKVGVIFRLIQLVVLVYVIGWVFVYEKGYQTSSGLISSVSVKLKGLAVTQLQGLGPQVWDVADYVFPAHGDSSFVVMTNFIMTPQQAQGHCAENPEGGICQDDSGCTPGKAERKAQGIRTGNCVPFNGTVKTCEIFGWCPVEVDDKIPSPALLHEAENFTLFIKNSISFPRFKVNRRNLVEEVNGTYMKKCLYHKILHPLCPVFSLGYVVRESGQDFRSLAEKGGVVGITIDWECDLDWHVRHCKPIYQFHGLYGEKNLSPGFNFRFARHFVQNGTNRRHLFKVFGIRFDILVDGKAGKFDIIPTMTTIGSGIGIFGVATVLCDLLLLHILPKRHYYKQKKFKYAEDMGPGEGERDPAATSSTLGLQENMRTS
In words: Antagonist activity at recombinant mouse P2X1 receptor expressed in Xenopus oocytes assessed as inhibition of ATP-induced ion current at 10 uM preincubated for 20 mins followed by ATP addition by two-electrode voltage clamp assay relative to control. The assay is classed as cell-based. The gist of the method:
as §1

The target of assay [6] is T5, P2X purinoceptor 7 (Homo sapiens) (UniProt Q99572).
T5 sequence (whole entry): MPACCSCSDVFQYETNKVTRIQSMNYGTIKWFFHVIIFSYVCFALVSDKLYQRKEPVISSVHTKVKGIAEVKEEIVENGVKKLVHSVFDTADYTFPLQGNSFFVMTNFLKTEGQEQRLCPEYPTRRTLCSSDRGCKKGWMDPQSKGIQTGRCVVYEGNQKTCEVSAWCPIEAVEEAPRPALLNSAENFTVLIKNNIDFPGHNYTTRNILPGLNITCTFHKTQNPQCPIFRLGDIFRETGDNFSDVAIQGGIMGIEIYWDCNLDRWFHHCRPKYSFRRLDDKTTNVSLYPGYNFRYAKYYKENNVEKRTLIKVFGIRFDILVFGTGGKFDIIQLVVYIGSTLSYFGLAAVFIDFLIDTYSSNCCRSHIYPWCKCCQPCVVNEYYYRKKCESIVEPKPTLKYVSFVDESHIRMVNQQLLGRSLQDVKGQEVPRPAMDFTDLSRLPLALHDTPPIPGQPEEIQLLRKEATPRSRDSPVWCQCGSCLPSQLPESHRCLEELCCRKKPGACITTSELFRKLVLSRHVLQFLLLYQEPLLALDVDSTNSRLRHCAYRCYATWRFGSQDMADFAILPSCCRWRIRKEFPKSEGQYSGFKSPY
Put plainly: Antagonist activity at human P2X7 receptor expressed in HEK293 cells assessed as inhibition of BzATP-induced accumulation of ethidium+ at 10 uM after 120 mins by fluorescence assay relative to control. The assay is classed as cell-based. The gist of the method:
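HEK293 cells expressing hP2X7 were grown in DMEM with 10% FBS at 37 °C under 5% CO2, harvested with trypsin/EDTA and resuspended at 2.5 × 10⁶ cells/mL in KCl/glucose/EDTA/HEPES buffer (pH 7.4) with ethidium bromide. Cells were plated at 2 × 10⁵ cells/well with BzATP and incubated at 37 °C for 120 min. Fluorescence was read at ex 530/em 590 nm; mean ± SEM, n≥3.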

The target of assay [7] is T3, P2X2/P2X3 receptor (Rattus norvegicus). Put plainly: Antagonist activity at recombinant rat P2X2/3 receptor expressed in Xenopus oocytes assessed as inhibition of ATP-induced ion current at 100 nM preincubated for 15 mins followed by ATP addition by two-electrode voltage clamp assay relative to control. The assay is classed as cell-based.
Assay [8] concerns the target T6, P2X purinoceptor 1 (Mus musculus, UniProt P51576).
T6 sequence (P51576 whole entry): T4 sequence (whole entry)
Put plainly: Antagonist activity at mouse P2X1 receptor.

Assay [9] has as its target T7, P2X purinoceptor 7 (Homo sapiens, UniProt Q99572).
T7 sequence (Q99572 whole entry): T5 sequence (whole entry)
Put plainly: Antagonist activity at human P2X7 receptor expressed in HEK293 cells assessed as inhibition of BzATP-induced accumulation of ethidium+ after 120 mins by fluorescence assay. The assay is classed as cell-based.

The target in assay [10] is T7, P2X purinoceptor 7. Put plainly: Antagonist activity at recombinant human P2X7 receptor assessed as inhibition of BzATP-mediated Yo-Pro uptake measured for 1 hr by FLIPR assay.
The target in assay [11] is T8, P2X purinoceptor 1 (Rattus norvegicus, UniProt P47824).
T8 sequence (P47824 whole entry): T4 sequence (whole entry) with G60D, M108V, A113T, H180R, L223Q, S231N, E260K, R314H, R381H, A384V
In words: Antagonist activity at recombinant rat P2X1 receptor expressed in Xenopus oocytes assessed as ion flux stimulation. The assay is classed as cell-based.

For assay [12], the target named is T6, P2X purinoceptor 1. In words: Antagonist activity at recombinant mouse P2X1 receptor expressed in Xenopus oocytes assessed as inhibition of ATP-induced ion current preincubated for 20 mins followed by ATP addition by two-electrode voltage clamp assay. It is filed as cell-based. An outline of the steps: as §1

Turning to `Cc1nc(Cc2cccc(Oc3ccccc3)c2)c(/C=C/C(=O)O)c(C=O)c1O`, the inhibition came to 77.4% in assay [1]; 70.8% in [2]; 59.7% in [3]; 18.3% in assay [5]; 15.1% in assay [6]; 49.2% in assay [7]. For the same molecule, the IC50 at P2X purinoceptor 3 was 60 nM. For the same molecule, the inhibition at 20 µM in assay [4] is 65%.
`Cc1nc(/N=N/c2ccc(S(=O)(=O)O)cc2S(=O)(=O)O)c(COP(=O)(O)O)c(C=O)c1O` returned a half-inhibitory concentration (IC50) at P2X purinoceptor 1 [8] of 99 nM.
`CN([C@@H](Cc1ccc(OS(=O)(=O)c2cccc3cnccc23)cc1)C(=O)N1CCN(c2ccccc2)CC1)S(=O)(=O)c1cccc2cnccc12`: the half-inhibitory concentration (IC50) at P2X purinoceptor 7 [9] stood at 158 nM; at P2X purinoceptor 7 [10], 210 nM.
As to `Cc1nc(/N=N/c2ccc(C(=O)O)cc2)c(COP(=O)(O)O)c(C=O)c1O`, the results for the 50% inhibitory concentration (IC50) at P2X purinoceptor 1 [11] and at P2X purinoceptor 1 [12] were 43 nM and 30 nM, respectively.
